Source: PubChem
zVAD death inh – blocks zVAD induced death of L929 cells; L929 zVAD necroptosis rescue, ATP luminescence, 24 h; with zVAD 60 µM; viability rescue, % at 10 µM; 0.38% of 220,000 active; AID 1377;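 active = activation, scaled between plate controls, above about 75%, limit read from the data; inactive = activation under that limit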;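 note: 0% = zVAD with DMSO and 100% = DMSO alone without zVAD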
Autophagy mod – autophagy modulation, high-content screen. MEF GFP-LC3 puncta imaging; test concentration mostly 10 µM. calls only at 10 µM (by protocol). 0.98% of 190,000 active. AID 463193;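 active = percentage of spot-positive cells more than 3 SD above its plate mean, without a fluorescence outlier flag or 80% toxicity; inconclusive = no clear call, values can overlap the other calls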;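 note: spot-positive cell cutoff set from DMSO-treated cells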
Mdm2 ligase inh – blocks human Mdm2 ubiquitin ligase activity; cell-based MDM2 ubiquitination luciferase reporter, 2 h; 0 = plate control, 100 = twice control, blank-subtracted; 0.11% of 210,000 active; signal enhancement, % at 5 µM;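 active = signal enhancement of 30% or more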;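 note: luminescence tracks abundance of the self-degrading MDM2-luciferase fusion protein; higher signal means inhibition of MDM2 E3 ligase activity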
Target sequence (Q00987 whole entry, looked up, the tested form may be a part): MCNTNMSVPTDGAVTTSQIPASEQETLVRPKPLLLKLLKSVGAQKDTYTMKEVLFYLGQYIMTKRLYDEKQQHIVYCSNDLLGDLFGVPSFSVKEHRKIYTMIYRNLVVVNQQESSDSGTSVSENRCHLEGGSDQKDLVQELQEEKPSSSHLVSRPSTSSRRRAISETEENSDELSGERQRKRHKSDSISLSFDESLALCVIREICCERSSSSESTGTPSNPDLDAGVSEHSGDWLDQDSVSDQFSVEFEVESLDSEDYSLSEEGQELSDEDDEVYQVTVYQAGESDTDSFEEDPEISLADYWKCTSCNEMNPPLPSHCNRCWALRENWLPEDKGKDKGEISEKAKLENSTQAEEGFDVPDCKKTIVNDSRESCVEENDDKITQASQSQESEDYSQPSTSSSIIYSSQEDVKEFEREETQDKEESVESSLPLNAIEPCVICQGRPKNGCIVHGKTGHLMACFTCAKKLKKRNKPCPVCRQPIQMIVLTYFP
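system = mammalian cells stably expressing self-ubiquitinating, self-degrading MDM2 E3–luciferase fusion | quantity = 2000 cells per well seeded | incubation = 4 h cell settling then 2 h compound exposure, 37 °C | signal = SteadyLite luminescence, 15 min reagent step | benchmarks = plate control and blank wells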
Dynein cargo inh – dynein cargo transport inhibition. z-score, hits read low. 0.47% of 220,000 active. 3617.4 mouse cells, GR-EGFP nuclear translocation imaging; test concentration mostly 20 µM; stimulated with dexamethasone, 1 µM; stronger effect = lower value;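 active = plate z-score of nuclear minus cytoplasmic receptor signal below a set negative limit, without overly bright fluorescence or cell loss, cut at about -3.5 in these data, passing the limit was not always enough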;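 note: z-score of nuclear minus cytoplasmic ring GR-EGFP intensity difference per well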
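Buffer or medium: Induction medium lacking tetracycline, stripped serum | Also added: Dexamethasone agonist, 1.0 µM final, for 30 min | Timing: 48 h induction, 1 h compound, 30 min dex at 37 °C | Detection: Formaldehyde fixation, Hoechst nuclear stain, 10x automated fluorescence imaging | Measure: Nuclear versus cytoplasmic GR-EGFP signal, averaged per well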
TNF necrop inh – inhibitors of TNF-alpha induced necroptosis in Jurkat FADD-/- cells. Jurkat FADD-/- TNF necroptosis rescue, ATP luminescence, 24 h; 0 = TNF only, 100 = no-TNF cells. activation (protection from cell death), % at 10 µM. 0.068% of 220,000 active;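 active = activation, meaning protection from cell death, of at least 50% relative to plate controls; inactive = activation below 50%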;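 note: necroptosis triggered by 40 ng/mL TNF-alpha added together with compound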
Hck Nef HTS – blocks Nef-activated human Hck kinase; P08631; Recombinant Hck-YEEI plus Nef, Z-Lyte FRET kinase assay; inhibition, % at 20 µM; 0.68% of 220,000 active;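 active = Hck-Nef kinase inhibition above about 50%, limit read from the data; inactive = inhibition below that limit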;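 note: 0% = DMSO with Hck plus Nef and 100% = Hck alone without Nef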
Dynein confirm – dynein cargo transport inhibition, confirmation; 3617.4 GR-EGFP nuclear translocation imaging, dexamethasone-induced; AID 463116; 69% of 1,000 active; shares compounds with Dynein cargo inh; calls only at 20 µM;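 active = inhibition of receptor movement into the nucleus at or above a set limit in both runs, with normal cell brightness and cell count; inconclusive = limit reached in only one run, brightness and count normal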;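 note: dexamethasone at 1 µM final in well for 30 min; nuclear minus cytoplasmic GR-EGFP mean intensity difference in channel 2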
* hit, by the source's call; i = inactive; ? = inconclusive; nt = no result shown; + = active, no number. Shown are actives, neighbours in structure and some others; about 2.4% of the full set was active somewhere.

SMILES | zVAD death inh | Autophagy mod | Mdm2 ligase inh | Dynein cargo inh | TNF necrop inh | Hck Nef HTS | Dynein confirm
CC[C@H](C)/C=C(C)/C=C/C(=O)Cc1cc(O)c(C)c(O)c1C=O | 0.6 | nt | -30.3 | -3.84* | -2.3 | 11.4 | +
CCN(CC)C(=O)c1cc([N+](=O)[O-])cc2c1-c1ccc([N+](=O)[O-])cc1C2=C(C#N)C#N | 1.3 | nt | 3.8 | -4.93* | -31.3 | -12.7 | ?
CC1CCc2c(cnc3ncnn23)C1 (configuration not stated) | 0.8 | nt | nt | 0.808 | 0.1 | 23.2 | nt
CCOC(=O)c1c(C)sc2c1N(C(=O)CCl)c1cc(Cl)ccc1S2 | 22.4 | + | 2.7 | -3.97* | -12.6 | -1.2 | +
COc1ccc(C(=O)c2sc3nc(C)cc(-c4cccs4)c3c2N)cc1OC | 1.8 | + | -8.9 | -6.48 | 1.2 | -3.8 | i
CCCCNC(=O)COC(=O)CCC(=O)c1ccc(Cl)cc1 | 3.7 | i | -17.7 | -0.0456 | -1.2 | 24.0 | nt
Cc1cc(-n2c(C)cc(C(=O)CCl)c2C)no1 | -1.6 | ? | -1.6 | -7.33* | -3.8 | -6.1 | +
NC(=O)CN1C(=O)C(O)(CC(=O)/C=C\c2ccc3c(c2)OCO3)c2ccccc21 (configuration not stated) | 56.0 | i | 24.9 | -3.08 | 5.6 | 24.5 | nt
CC(=O)n1cc(N(C(=O)CCl)c2ccccc2)c2ccccc21 | 59.5 | nt | -2.8 | -4.53* | -27.9 | 22.8 | +
CC(=O)CC(C)(C)n1nnc(-c2ccccc2)n1 | -0.1 | i | -10.5 | 0.359 | -2.4 | -0.2 | nt
CCCCn1c2nc3ccccc3nc2c2c(=O)n(CCC)cnc21 | -0.2 | i | -17.1 | 0.55 | -8.9 | 1.8 | nt
COc1ccc(C(=O)C2CCCN(Cc3ccc(C#CCCO)cc3)C2)cc1F (configuration not stated) | -0.8 | i | -3.2 | 0.34 | 1.8 | 16.5 | nt
Nc1ccnc(C(F)(F)F)c1C(=O)c1ccccc1 | -0.2 | i | -14.2 | -1.17 | -2.3 | 1.4 | nt
Nc1nc(N)c(C=Nc2ccc(Br)cc2)c(Nc2ccc(Br)cc2)n1 | 3.1 | nt | -15.0 | -0.352 | 0.4 | 22.7 | nt
O=[N+]([O-])c1ccc(S(=O)(=O)CC(CN2CCCCC2)N2CCCCC2)cc1 (configuration not stated) | 26.0 | i | -5.0 | -4.06 | -16.2 | -20.9 | +
Cn1c(O)c(C2=c3ccccc3=NC2=O)[nH]c1=S | 1.8 | i | 7.1 | -0.0974 | -0.4 | 1.1 | nt
COC(=O)c1cc(=O)n(CCc2ccccc2)c(=Nc2ccc(F)cc2)s1 | -1.0 | nt | -0.6 | -3.33 | -3.0 | 3.2 | nt
O=C(Nc1ccccc1)c1nnsc1S(=O)c1ccc(Cl)cc1 (configuration not stated) | 27.4 | i | -16.9 | -3.53* | -24.6 | -2.7 | +
CCOC(=O)c1ccc(NC(=O)CC2Sc3ncnn3C2=O)cc1 (configuration not stated) | -1.4 | i | -14.3 | -2.34 | -3.1 | 2.7 | nt
COc1ccc(Br)cc1C1N2CC3(C)CN1CC(C)(C2)C3=O (configuration not stated) | 0.4 | i | -4.3 | -0.433 | -0.6 | 3.2 | nt
COC(=O)c1cc(=O)n(CCc2ccc(OC)cc2)c(=Nc2ccc(F)c(Cl)c2)s1 | -0.9 | i | -4.7 | -4.41* | -1.9 | 0.2 | +
O=C1/C(=C/c2ccc(N3CCCC3)cc2)NC(=S)N1C1CC1 | 0.7 | + | -1.8 | -5 | -4.4 | -4.0 | +
O=C(c1ccccc1)c1cc(Cl)ccc1N1C(=O)C=CC1=O | -0.3 | i | 2.5 | -4.47* | -0.9 | -7.0 | +
O=C(c1nnsc1S(=O)c1ccc(Cl)cc1)N1CCOCC1 (configuration not stated) | 28.4 | i | -28.3 | -4.77* | -12.1 | 8.3 | +
O=C1/C(=C/C=C/c2ccccc2)Oc2c1ccc(O)c2CN1CCN(CCO)CC1 | 0.6 | nt | -3.2 | -1.34 | -3.8 | -13.2 | nt
SMILES | zVAD death inh | Autophagy mod | Mdm2 ligase inh | Dynein cargo inh | TNF necrop inh | Hck Nef HTS | Dynein confirm
CCOC(=O)c1nc(S(C)(=O)=O)ncc1Cl | -1.2 | i | -13.4 | -5.13* | 8.9 | -0.4 | i
O=C(Cn1c(-c2cscn2)nc2ccccc21)Nc1ccccc1F | 0.8 | i | -65.7 | -0.112 | -1.0 | 1.7 | nt
Cc1nnc2sc(-c3ccc(NC(=O)c4cccnc4)cc3)nn12 | 0.1 | i | nt | -0.914 | 0.1 | -0.9 | nt
CCN1CCN(Cc2c(O)ccc3c2O/C(=C\C=C\c2ccccc2)C3=O)CC1 | 69.6 | i | -16.7 | -4.91* | -6.7 | -5.3 | +
O=C(Nc1ccc(S(=O)(=O)Nc2nccs2)cc1)C1CCCCC1 | 5.1 | i | -0.4 | -0.547 | 1.1 | -7.7 | nt
CCSc1nc2ccccc2n1CC(N)=O | 0.2 | i | -20.4 | -0.0629 | -1.7 | 7.2 | nt
Cc1cc(C(=O)NCc2cc(C(=O)O)co2)co1 | 2.7 | i | 1.1 | -0.106 | 0.5 | 18.7 | nt
O=C(Oc1cccnc1)c1ccc([N+](=O)[O-])cc1 | 1.0 | i | 3.0 | -0.209 | -0.3 | 2.1 | nt
O=C(Cn1ncc(Cl)c(Cl)c1=O)N1CCN(S(=O)(=O)c2ccc3ccccc3c2)CC1 | -0.7 | + | -5.0 | -4.02* | -12.8 | 3.3 | +
O=c1oc2ccc3ccccc3c2cc1-c1nnc(-c2ccccc2)o1 | 0.0 | i | -8.2 | -1.29 | -0.5 | 1.9 | nt
C=CCNc1nc(NCc2ccccc2)c(C#N)c2c1CN(C)CC2 | 0.3 | i | -12.6 | -0.393 | -9.8 | 6.3 | nt
O=C(NC(=S)Nc1ccccc1)c1cncc(C#Cc2ccccc2)c1 | 0.2 | nt | -10.2 | -0.397 | -3.0 | -12.1 | nt
CC(=O)n1cc(N(C(=O)CCl)c2ccc([N+](=O)[O-])cc2)c2ccccc21 | 51.0 | nt | -8.2 | -5.04* | -28.7 | 18.3 | +
CCCC(=O)N1CCN(c2ccc(NC(=O)c3ccc([N+](=O)[O-])o3)cc2)CC1 | 55.8 | i | -13.9 | -4.11* | -6.2 | -12.8 | +
Cc1nn(C)c(C(=O)Sc2cccc(Cl)c2)c1[N+](=O)[O-] | 0.1 | nt | -9.5 | -3.95* | -13.5 | 19.2 | +
Cc1cc(C)c2c(N)c(C(=O)c3ccc(Cl)cc3)sc2n1 | 0.0 | i | 6.2 | -0.39 | -5.6 | 5.5 | nt
O=[N+]([O-])/C=C/c1cn(Cc2ccc(Cl)cc2)c2ccccc12 | -0.5 | i | -8.9 | -3.72* | 2.9 | 2.0 | i
Cc1ccc2nc(NC(=O)C3CCN(S(=O)(=O)c4cnc[nH]4)CC3)sc2c1 | nt | i | -5.2 | -0.559 | 5.2 | 4.1 | nt
